Calls of active or inactive are those of the source. The calls are words filed in the database; no cut-off is given here.
Key:
[1] = molecular target: T1, 7-dehydrocholesterol reductase (Homo sapiens) (UniProt Q9UBM7); test: Inhibition of 7-dehydrocholesterol reductase in human HL60 cells assessed as accumulation of 7-dehydrocholesterol at 1 uM after 24 hrs by GC/MS analysis; assay type: cell-based; conditions: HL-60
T1 sequence (whole entry): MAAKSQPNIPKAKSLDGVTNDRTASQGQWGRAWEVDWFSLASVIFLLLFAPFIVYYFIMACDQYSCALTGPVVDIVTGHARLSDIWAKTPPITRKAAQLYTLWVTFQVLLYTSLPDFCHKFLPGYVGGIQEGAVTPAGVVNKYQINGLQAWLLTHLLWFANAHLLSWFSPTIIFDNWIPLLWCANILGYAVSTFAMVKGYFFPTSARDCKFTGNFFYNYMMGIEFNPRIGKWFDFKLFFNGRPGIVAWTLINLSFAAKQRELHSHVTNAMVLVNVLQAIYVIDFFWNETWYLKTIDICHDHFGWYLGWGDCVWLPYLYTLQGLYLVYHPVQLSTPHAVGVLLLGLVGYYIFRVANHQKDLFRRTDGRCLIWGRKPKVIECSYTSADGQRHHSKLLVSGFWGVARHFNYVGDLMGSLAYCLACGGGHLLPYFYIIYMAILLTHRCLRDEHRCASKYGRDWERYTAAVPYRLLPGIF
How it was run: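 HL-60 cells (1 × 10⁶) in lipid-free HL-60 medium given inhibitor at 50 μM or 1 μM (ethanol blank) for 24 h at 37 °C, 5% CO2. Pellet saponified in 1 M NaOH, 1 h at 70 °C, then TBME microextraction with cholestane internal standard. GC-MS sterol pattern compared with blanks and with AY 9944 and BM 15.766 references.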

[2] = molecular target: T2, 7-dehydrocholesterol reductase (Homo sapiens, UniProt Q9UBM7); test: Inhibition of […]-mediated cholesterol biosynthesis in human HL60 cells assessed as inhibition of 2-[13C]acetate after 24 hrs GC/MS analysis; assay type: cell-based, HL-60
T2 sequence (Q9UBM7 whole entry): T1 sequence (whole entry)
How it was run: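 Whole-cell cholesterol synthesis in HL-60 cells, 24 h with inhibitor and sodium 2-¹³C-acetate; six concentrations plus blank, in triplicate. Newly made labeled cholesterol (m/z 372–379, 462–469) measured by GC-MS against cholestane and normalized to Bradford protein. % inhibition against untreated control fitted to a variable-slope sigmoid, bottom fixed at 0, giving IC50; BM 15.766 as reference.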

[3] = Antibacterial activity against Streptococcus entericus DSM 14446 after 36 hrs by disc diffusion method
[4] = Antibacterial activity against Pseudomonas antimicrobica DSM 8361 after 36 hrs by disc diffusion method; conditions: burkholderia gladioli
[5] = tested on: Nakaseomyces glabratus; test: Antifungal activity against Candida glabrata DSM 11226 after 36 hrs by disc diffusion method; assay type: organism-based; conditions: in vivo
[6] = Antibacterial activity against Staphylococcus equorum DSM 20675 after 36 hrs by disc diffusion method
[7] = Antifungal activity against Hyphopichia burtonii DSM 70663 after 36 hrs by disc diffusion method
[8] = tested on: Saccharomyces cerevisiae; test: Antimicrobial activity against Saccharomyces cerevisiae DSM 1333 after 48 hrs; assay type: organism-based; conditions: in vivo
How it was run: (§1)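 MIC against the yeast strains determined according to DIN 58940-84; clotrimazole as positive control.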

[9] = tested on: Yarrowia lipolytica; test: Antifungal activity against Yarrowia lipolytica DSM 1345 after 36 hrs by disc diffusion method; assay type: organism-based; conditions: in vivo
[10] = tested on: Saccharomyces cerevisiae; test: Antifungal activity against Saccharomyces cerevisiae DSM 1333 after 36 hrs by disc diffusion method; assay type: organism-based; conditions: in vivo
[11] = Antifungal activity against Aspergillus brasiliensis DSM 1988 after 36 hrs by disc diffusion method
[12] = molecular target: T1, 7-dehydrocholesterol reductase (Homo sapiens); test: Ratio of BM15.766 IC50 to compound IC50 for […]-mediated cholesterol biosynthesis in human HL60 cells; assay type: cell-based; conditions: HL-60
[13] = tested on: Nakaseomyces glabratus; test: Antifungal activity against Candida glabrata DSM 11226 after 48 hrs; assay type: organism-based; conditions: in vivo; how it was run: as §1
[14] = tested on: HL-60; test: Cytotoxicity against human HL60 cells after 24 hrs by MTT assay; assay type: cell-based; conditions: HL-60, 24 h
How it was run: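 MTT colorimetric assay on HL-60 promyelocytic leukemia cells (RPMI 1640, 10% FBS, no antibiotics, 37 °C, 5% CO2) as a preliminary screen for unspecific cytotoxicity; cisplatin as reference.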

[15] = tested on: Yarrowia lipolytica; test: Antifungal activity against Yarrowia lipolytica DSM 1345 after 48 hrs; assay type: organism-based; conditions: in vivo; how it was run: as §1
[16] = tested on: Escherichia coli; test: Antibacterial activity against Escherichia coli DSM 426 after 36 hrs by disc diffusion method; assay type: organism-based; conditions: in vivo

In the case of `COc1cc2c(cc1O)CCN(CCc1ccc(Cl)cc1)C2`, the “7-DHCR inhibition (active/not active)” value [1] is reported as “Active”, the IC50 [2] is reported as 2.3 nM and the Activity [3] is reported as “Non-toxic”. For the same compound, the Activity [4] was “Non-toxic”, the Activity [5] was “Non-toxic” and the Activity [6] was “Non-toxic”. The Activity [7] was “Non-toxic”, the MIC [8] was > 20 µg/mL and the Activity [9] was “Non-toxic”. For the same compound, the Activity [10] was “Non-toxic”, the Activity [11] was “Non-toxic” and the Ratio IC50 [12] was 200. The MIC [13] was > 20 µg/mL, the IC50 [14] was > 50000 nM and the MIC [15] was > 20 µg/mL. The Activity [16] was “Non-toxic”.

Source: ChEMBL document CHEMBL2169759, “A new class of selective and potent 7-dehydrocholesterol reductase inhibitors” (J Med Chem, 2012)
